According to ChEMBL document CHEMBL5724801, “EUbOPEN Chemogenomics Library - Multiplex” (2024):
Where “and” joins values, the source holds several entries; their conditions need not be identical. Equal values may be shown once.

Key:
HEK-293T = test: Multiplex assay against HEK293T; type: toxicity, cell-based; settings: human
Outline: (§1)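 Hoechst33342, BioTracker Green Microtubule Cytoskeleton Dye, MitoTracker Red and Annexin V Alexa Fluor 680 were added to live cells at seeding, and imaging on a CQ1 microscope at 37°C and 5% CO2 followed compound addition. Gating by CellPathfinder machine learning separated cells into Hoechst high-intensity objects or normal cells, then normal cells into healthy, pyknosed or fragmented nuclei, then pyknosed cells into mitotic or apoptotic. Per cents of healthy-nucleus cells are reported for the tubulin, mitochondrial-mass and membrane-permeability phenotypes.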

U2OS = test: Multiplex assay against U2OS; type: toxicity, cell-based; settings: human; outline: as §1
[1] = 24 h, 10 µM, compound concentration 10 uM
[2] = 48 h, 1 µM, compound concentration 1 uM
[3] = 48 h, 10 µM, compound concentration 10 uM
[4] = 12 h, 1 µM, compound concentration 1 uM
[5] = 12 h, 10 µM, compound concentration 10 uM
[6] = 24 h, 1 µM, compound concentration 1 uM

O=C(Nc1ccccc1Cl)c1cnc2ccc(C3CCNCC3)cn12.O=C(O)C(=O)O
Population Healthy Nuclei (%) (HEK-293T; [1]): 43.72% and 18%
Population Hoechst High Intensity Objects (%) (HEK-293T; [1]): 0%
Population Membrane Permeable-Phenotype (%) (HEK-293T; [1]): 0.99% and 3.7%
Population Mitochondria Different-Phenotype (%) (HEK-293T; [1]): 74.26% and 51.85%
Population Mitotic Cells (%) (HEK-293T; [1]): 65.55% and 70.09%
Population Normal (%) (HEK-293T; [1]): 100%
Population Pyknosed Nuclei (%) (HEK-293T; [1]): 51.52% and 78%
Population Tubulin-Different-Phenotype (%) (HEK-293T; [1]): 81.19% and 40.74%
Total Cell Count (HEK-293T; [1]): 231 and 150
Population Apoptotic (%) (HEK-293T; [2]): 9.3% and 24.49%
Population Fragmented Nuclei (%) (HEK-293T; [2]): 3.3% and 6.21%
Population Healthy Nuclei (%) (HEK-293T; [2]): 83.82% and 32.92%
Population Hoechst High Intensity Objects (%) (HEK-293T; [2]): 0.1% and 0%
Population Membrane Permeable-Phenotype (%) (HEK-293T; [2]): 2.62% and 1.89%
Population Mitochondria Different-Phenotype (%) (HEK-293T; [2]): 28.13% and 43.4%
Population Mitotic Cells (%) (HEK-293T; [2]): 90.7% and 75.51%
Population Normal (%) (HEK-293T; [2]): 99.9% and 100%
Population Apoptotic (%) (HEK-293T; [3]): 20% and 23.23%
Population Fragmented Nuclei (%) (HEK-293T; [3]): 3.53% and 4.03%
Population Healthy Nuclei (%) (HEK-293T; [3]): 73.65% and 29.53%
Population Hoechst High Intensity Objects (%) (HEK-293T; [3]): 0.21% and 0%
Population Membrane Permeable-Phenotype (%) (HEK-293T; [3]): 1.97% and 0%
Population Mitochondria Different-Phenotype (%) (HEK-293T; [3]): 64.51% and 56.82%
Population Mitotic Cells (%) (HEK-293T; [3]): 80% and 76.77%
Population Normal (%) (HEK-293T; [3]): 99.79% and 100%
Population Pyknosed Nuclei (%) (HEK-293T; [3]): 22.82% and 66.44%
Population Tubulin-Different-Phenotype (%) (HEK-293T; [3]): 33.24% and 81.82%
Population Apoptotic (%) (U2OS; [4]): 34.62% and 26.09%
Population Fragmented Nuclei (%) (U2OS; [4]): 1.77% and 0.57%
Population Healthy Nuclei (%) (U2OS; [4]): 86.73% and 86.21%
Population Hoechst High Intensity Objects (%) (U2OS; [4]): 0%
Population Membrane Permeable-Phenotype (%) (U2OS; [4]): 0.77% and 5.33%
Population Mitochondria Different-Phenotype (%) (U2OS; [4]): 0% and 4%
Population Mitotic Cells (%) (U2OS; [4]): 65.38% and 73.91%
Population Normal (%) (U2OS; [4]): 100%
Population Pyknosed Nuclei (%) (U2OS; [4]): 11.5% and 13.22%
Population Tubulin-Different-Phenotype (%) (U2OS; [4]): 0.26% and 0.67%
Total Cell Count (U2OS; [4]): 452 and 174
Population Apoptotic (%) (U2OS; [5]): 36.51% and 44.74%
Population Fragmented Nuclei (%) (U2OS; [5]): 2.48% and 4.95%
Population Healthy Nuclei (%) (U2OS; [5]): 81.93% and 76.24%
Population Hoechst High Intensity Objects (%) (U2OS; [5]): 0%
Population Membrane Permeable-Phenotype (%) (U2OS; [5]): 2.42% and 7.79%
Population Mitochondria Different-Phenotype (%) (U2OS; [5]): 0% and 9.09%
Population Mitotic Cells (%) (U2OS; [5]): 63.49% and 55.26%
Population Normal (%) (U2OS; [5]): 100%
Population Pyknosed Nuclei (%) (U2OS; [5]): 15.59% and 18.81%
Population Tubulin-Different-Phenotype (%) (U2OS; [5]): 5.14% and 3.25%
Total Cell Count (U2OS; [5]): 404 and 202
Population Apoptotic (%) (U2OS; [6]): 38.71% and 50%
Population Fragmented Nuclei (%) (U2OS; [6]): 2.92% and 3.06%
Population Healthy Nuclei (%) (U2OS; [6]): 81.98% and 83.84%
Population Hoechst High Intensity Objects (%) (U2OS; [6]): 0%
Population Membrane Permeable-Phenotype (%) (U2OS; [6]): 0.79% and 4.17%
Population Mitochondria Different-Phenotype (%) (U2OS; [6]): 0% and 3.12%
Population Mitotic Cells (%) (U2OS; [6]): 61.29% and 50%
Population Normal (%) (U2OS; [6]): 100%
Population Pyknosed Nuclei (%) (U2OS; [6]): 15.1% and 13.1%
Population Tubulin-Different-Phenotype (%) (U2OS; [6]): 0.59% and 1.56%
Total Cell Count (U2OS; [6]): 616 and 229
Population Apoptotic (%) (U2OS; [1]): 50% and 42.31%
Population Fragmented Nuclei (%) (U2OS; [1]): 3.44% and 5.18%
Population Healthy Nuclei (%) (U2OS; [1]): 75.51% and 63.75%
Population Hoechst High Intensity Objects (%) (U2OS; [1]): 0.2% and 0.4%
Population Membrane Permeable-Phenotype (%) (U2OS; [1]): 2.14% and 8.12%
Population Mitochondria Different-Phenotype (%) (U2OS; [1]): 0.8% and 10.62%
Population Mitotic Cells (%) (U2OS; [1]): 50% and 57.69%
Population Normal (%) (U2OS; [1]): 99.8% and 99.6%
Population Pyknosed Nuclei (%) (U2OS; [1]): 21.05% and 31.08%
Population Tubulin-Different-Phenotype (%) (U2OS; [1]): 4.02% and 2.5%
Total Cell Count (U2OS; [1]): 495 and 252
Population Apoptotic (%) (U2OS; [2]): 50.86% and 56.25%
Population Fragmented Nuclei (%) (U2OS; [2]): 4.49% and 3.81%
Population Healthy Nuclei (%) (U2OS; [2]): 84.2% and 83.11%
Population Hoechst High Intensity Objects (%) (U2OS; [2]): 0% and 0.27%
Population Membrane Permeable-Phenotype (%) (U2OS; [2]): 2.09% and 5.57%
Population Mitochondria Different-Phenotype (%) (U2OS; [2]): 0% and 0.98%
Population Mitotic Cells (%) (U2OS; [2]): 49.14% and 43.75%
Population Normal (%) (U2OS; [2]): 100% and 99.73%
Population Pyknosed Nuclei (%) (U2OS; [2]): 11.32% and 13.08%
Population Tubulin-Different-Phenotype (%) (U2OS; [2]): 0.93% and 2.3%
Total Cell Count (U2OS; [2]): 1025 and 368
Population Apoptotic (%) (U2OS; [3]): 54.92% and 58.04%
Population Fragmented Nuclei (%) (U2OS; [3]): 4.59% and 4.38%
Population Healthy Nuclei (%) (U2OS; [3]): 68.57% and 60.62%
Population Hoechst High Intensity Objects (%) (U2OS; [3]): 0.96% and 0%
Population Membrane Permeable-Phenotype (%) (U2OS; [3]): 5.07% and 11.34%
Population Mitochondria Different-Phenotype (%) (U2OS; [3]): 0.81% and 4.64%
Population Mitotic Cells (%) (U2OS; [3]): 45.08% and 41.96%
Population Normal (%) (U2OS; [3]): 99.04% and 100%
Population Pyknosed Nuclei (%) (U2OS; [3]): 26.84% and 35%
Population Tubulin-Different-Phenotype (%) (U2OS; [3]): 3.45% and 9.28%
Total Cell Count (U2OS; [3]): 726 and 320
